This is an account of results in ChEMBL document CHEMBL1165965, “Synthesis and structure-activity relationships of 1,2,3,4-tetrahydropyrido[2,3-b]pyrazines as potent and selective inhibitors of the anaplastic lymphoma kinase” (Bioorg Med Chem, 2010).

Each structure is given as a SMILES string. A value given as a limit tells only on which side of the number the result lay.

Test [1] deals with Dual specificity protein kinase CLK3 (Homo sapiens) (UniProt P49761). Kind of test: Inhibition of CLK3 at 1 uM. In outline: (§1)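 Single-concentration screen using Ambit Bioscience KINOMEscan technology across a panel of 250–400 kinases. Per-kinase inhibition from this screen was summarized as S(90), the fraction of kinases inhibited by more than 90%.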
Test [2] addresses Serine/threonine-protein kinase 32B (Homo sapiens) (UniProt Q9NY57). Kind of test: Inhibition of YANK2 at 1 uM.
For test [3], the target named is T1, Serine/threonine-protein kinase tousled-like 1 (Homo sapiens) (UniProt Q9UKI8).
T1 sequence (whole entry): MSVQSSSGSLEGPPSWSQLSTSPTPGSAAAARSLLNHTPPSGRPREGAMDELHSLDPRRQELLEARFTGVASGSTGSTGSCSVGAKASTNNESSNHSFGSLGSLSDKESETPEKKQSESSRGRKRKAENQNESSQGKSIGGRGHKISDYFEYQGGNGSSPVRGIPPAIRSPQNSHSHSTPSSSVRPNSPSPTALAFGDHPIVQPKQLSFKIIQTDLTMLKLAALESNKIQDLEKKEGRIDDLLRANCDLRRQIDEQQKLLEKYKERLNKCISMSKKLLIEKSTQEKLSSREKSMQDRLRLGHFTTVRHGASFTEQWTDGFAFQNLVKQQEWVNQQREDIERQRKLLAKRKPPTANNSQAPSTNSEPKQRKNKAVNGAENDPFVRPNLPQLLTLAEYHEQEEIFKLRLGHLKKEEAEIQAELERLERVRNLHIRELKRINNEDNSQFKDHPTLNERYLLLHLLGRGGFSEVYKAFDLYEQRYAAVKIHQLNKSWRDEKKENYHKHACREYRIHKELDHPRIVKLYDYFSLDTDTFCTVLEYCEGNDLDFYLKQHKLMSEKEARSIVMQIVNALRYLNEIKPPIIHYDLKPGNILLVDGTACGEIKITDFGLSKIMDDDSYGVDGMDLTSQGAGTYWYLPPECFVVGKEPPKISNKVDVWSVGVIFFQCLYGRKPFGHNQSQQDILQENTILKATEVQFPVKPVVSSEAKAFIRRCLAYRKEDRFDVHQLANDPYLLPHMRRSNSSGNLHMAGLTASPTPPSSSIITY
Kind of test: Inhibition of TLK1 at 1 uM.

The target in test [4] is Phosphatidylinositol 4-kinase beta (Homo sapiens) (UniProt Q9UBF8). In words: Inhibition of PIK4CB at 1 uM.
The target of test [5] is T2, NUAK family SNF1-like kinase 1 (Homo sapiens) (UniProt O60285).
T2 sequence (whole entry): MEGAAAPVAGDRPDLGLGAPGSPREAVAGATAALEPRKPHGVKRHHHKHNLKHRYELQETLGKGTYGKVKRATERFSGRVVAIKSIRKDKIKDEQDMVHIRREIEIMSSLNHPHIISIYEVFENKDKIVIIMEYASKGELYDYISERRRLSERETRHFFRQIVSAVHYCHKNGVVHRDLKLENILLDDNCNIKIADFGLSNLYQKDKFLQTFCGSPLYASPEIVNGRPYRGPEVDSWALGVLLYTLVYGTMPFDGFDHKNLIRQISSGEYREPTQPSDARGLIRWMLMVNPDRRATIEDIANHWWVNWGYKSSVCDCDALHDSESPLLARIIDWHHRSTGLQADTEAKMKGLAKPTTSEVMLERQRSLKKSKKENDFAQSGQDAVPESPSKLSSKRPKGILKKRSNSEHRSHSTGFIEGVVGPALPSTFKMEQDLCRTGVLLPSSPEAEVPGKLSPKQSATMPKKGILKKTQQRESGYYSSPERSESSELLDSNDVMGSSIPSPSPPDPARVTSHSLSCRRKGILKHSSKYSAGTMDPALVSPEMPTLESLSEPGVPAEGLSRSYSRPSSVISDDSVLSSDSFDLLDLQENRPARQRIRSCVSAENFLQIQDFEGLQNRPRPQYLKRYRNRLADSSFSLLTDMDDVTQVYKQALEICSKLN
Kind of test: Inhibition of ARK5 at 1 uM.

For test [6], the target named is Rho-associated protein kinase 2 (Homo sapiens) (UniProt O75116). Kind of test: Inhibition of ROCK2 at 1 uM.
Test [7] relates to Epidermal growth factor receptor (Homo sapiens), P00533 [G719S]. Kind of test: Inhibition of EGFR G719S mutant at 1 uM. In kind it is protein assay. Summed up: as §1
Test [8] concerns the target T3, Serine/threonine-protein kinase DCLK3 (Homo sapiens) (UniProt Q9C098).
T3 sequence (whole entry): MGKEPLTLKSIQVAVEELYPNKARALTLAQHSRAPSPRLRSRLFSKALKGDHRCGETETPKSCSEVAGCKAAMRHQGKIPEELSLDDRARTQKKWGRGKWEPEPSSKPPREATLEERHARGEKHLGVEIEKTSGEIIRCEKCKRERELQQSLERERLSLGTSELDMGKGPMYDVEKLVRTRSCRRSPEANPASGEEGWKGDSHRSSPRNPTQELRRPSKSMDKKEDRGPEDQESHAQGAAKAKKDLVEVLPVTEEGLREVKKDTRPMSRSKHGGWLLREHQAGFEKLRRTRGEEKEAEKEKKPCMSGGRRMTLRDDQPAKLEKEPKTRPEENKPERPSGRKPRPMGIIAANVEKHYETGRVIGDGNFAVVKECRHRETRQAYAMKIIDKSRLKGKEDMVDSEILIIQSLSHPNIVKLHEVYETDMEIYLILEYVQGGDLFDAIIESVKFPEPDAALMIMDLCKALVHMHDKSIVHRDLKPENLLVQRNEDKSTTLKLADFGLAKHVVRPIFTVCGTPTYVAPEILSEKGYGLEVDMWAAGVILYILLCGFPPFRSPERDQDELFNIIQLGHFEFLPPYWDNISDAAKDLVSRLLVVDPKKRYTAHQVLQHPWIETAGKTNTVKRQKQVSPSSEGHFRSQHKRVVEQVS
In words: Inhibition of DCAMKL3 at 1 uM.

The subject of test [9] is Proto-oncogene tyrosine-protein kinase receptor Ret (Homo sapiens), P07949 [V804M]. In words: Inhibition of RET V804M mutant at 1 uM.

Serine/threonine-protein kinase 32B (Homo sapiens), sequence (Q9NY57 whole entry): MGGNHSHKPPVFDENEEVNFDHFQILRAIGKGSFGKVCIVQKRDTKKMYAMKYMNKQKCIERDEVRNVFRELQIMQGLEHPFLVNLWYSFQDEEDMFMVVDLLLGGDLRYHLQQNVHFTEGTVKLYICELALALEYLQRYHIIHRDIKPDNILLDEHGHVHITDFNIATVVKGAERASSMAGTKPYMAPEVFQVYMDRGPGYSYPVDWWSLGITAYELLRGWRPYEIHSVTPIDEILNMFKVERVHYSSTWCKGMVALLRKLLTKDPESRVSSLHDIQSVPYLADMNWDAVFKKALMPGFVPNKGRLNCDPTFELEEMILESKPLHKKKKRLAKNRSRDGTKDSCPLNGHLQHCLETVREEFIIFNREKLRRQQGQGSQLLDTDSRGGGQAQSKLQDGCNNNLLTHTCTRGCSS
Epidermal growth factor receptor (Homo sapiens), P00533 [G719S], sequence (P00533 whole entry G719S): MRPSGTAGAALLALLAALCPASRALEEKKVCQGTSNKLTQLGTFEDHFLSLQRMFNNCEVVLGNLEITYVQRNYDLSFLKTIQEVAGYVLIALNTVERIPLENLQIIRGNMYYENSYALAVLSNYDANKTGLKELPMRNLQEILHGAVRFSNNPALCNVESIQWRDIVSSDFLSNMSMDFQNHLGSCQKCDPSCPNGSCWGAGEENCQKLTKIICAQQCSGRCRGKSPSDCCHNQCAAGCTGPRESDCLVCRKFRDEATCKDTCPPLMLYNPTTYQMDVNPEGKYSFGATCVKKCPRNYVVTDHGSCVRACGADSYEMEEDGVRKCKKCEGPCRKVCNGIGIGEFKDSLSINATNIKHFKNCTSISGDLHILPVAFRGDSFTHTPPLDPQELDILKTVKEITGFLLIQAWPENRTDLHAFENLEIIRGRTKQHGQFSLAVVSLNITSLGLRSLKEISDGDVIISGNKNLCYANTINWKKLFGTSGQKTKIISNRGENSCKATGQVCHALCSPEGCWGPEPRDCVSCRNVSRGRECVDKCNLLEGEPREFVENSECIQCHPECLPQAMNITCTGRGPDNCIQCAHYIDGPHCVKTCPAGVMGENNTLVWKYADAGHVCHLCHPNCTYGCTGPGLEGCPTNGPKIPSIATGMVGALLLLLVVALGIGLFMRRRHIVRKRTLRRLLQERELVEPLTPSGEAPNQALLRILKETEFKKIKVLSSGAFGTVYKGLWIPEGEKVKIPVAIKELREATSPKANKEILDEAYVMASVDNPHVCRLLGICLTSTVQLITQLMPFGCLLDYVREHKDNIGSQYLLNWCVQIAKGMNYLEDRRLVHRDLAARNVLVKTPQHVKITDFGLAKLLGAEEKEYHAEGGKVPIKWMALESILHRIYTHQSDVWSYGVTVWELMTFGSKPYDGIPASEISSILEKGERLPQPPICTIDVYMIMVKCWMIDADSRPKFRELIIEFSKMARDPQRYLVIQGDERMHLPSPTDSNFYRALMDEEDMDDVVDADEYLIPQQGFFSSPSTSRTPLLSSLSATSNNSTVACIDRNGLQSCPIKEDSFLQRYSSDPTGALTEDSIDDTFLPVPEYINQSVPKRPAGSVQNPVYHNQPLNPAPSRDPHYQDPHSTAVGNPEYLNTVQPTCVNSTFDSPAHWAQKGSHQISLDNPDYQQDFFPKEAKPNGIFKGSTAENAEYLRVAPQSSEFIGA
Proto-oncogene tyrosine-protein kinase receptor Ret (Homo sapiens), P07949 [V804M], sequence (P07949 whole entry V804M): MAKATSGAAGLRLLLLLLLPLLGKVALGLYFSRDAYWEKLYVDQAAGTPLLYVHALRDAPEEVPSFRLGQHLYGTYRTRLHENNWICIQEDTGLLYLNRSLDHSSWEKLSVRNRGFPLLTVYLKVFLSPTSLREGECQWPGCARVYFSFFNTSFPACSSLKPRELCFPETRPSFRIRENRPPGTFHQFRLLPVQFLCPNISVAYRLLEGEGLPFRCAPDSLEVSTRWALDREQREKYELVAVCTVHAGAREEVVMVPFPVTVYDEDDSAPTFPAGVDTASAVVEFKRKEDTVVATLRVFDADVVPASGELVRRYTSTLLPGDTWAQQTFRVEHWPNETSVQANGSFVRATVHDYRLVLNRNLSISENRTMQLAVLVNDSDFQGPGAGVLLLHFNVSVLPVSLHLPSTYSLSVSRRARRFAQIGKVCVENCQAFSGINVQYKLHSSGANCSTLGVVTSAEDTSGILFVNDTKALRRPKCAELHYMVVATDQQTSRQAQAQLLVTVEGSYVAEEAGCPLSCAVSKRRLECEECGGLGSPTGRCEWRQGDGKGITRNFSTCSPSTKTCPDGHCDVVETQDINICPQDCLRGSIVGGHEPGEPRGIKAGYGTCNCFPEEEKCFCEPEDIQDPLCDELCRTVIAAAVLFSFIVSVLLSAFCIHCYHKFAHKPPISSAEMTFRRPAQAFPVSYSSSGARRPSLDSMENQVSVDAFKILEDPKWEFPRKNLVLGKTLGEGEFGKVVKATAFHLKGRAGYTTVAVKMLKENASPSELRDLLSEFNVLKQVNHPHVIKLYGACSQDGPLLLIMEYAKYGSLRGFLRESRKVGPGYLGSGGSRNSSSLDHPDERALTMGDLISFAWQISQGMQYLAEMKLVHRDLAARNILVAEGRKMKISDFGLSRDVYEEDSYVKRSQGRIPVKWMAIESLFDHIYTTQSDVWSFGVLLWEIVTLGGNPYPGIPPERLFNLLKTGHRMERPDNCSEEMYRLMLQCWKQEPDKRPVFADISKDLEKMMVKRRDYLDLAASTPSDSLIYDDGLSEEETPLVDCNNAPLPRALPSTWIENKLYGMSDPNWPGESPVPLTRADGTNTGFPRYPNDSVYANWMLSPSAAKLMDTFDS
Phosphatidylinositol 4-kinase beta (Homo sapiens), sequence (Q9UBF8 2-816 limits assumed): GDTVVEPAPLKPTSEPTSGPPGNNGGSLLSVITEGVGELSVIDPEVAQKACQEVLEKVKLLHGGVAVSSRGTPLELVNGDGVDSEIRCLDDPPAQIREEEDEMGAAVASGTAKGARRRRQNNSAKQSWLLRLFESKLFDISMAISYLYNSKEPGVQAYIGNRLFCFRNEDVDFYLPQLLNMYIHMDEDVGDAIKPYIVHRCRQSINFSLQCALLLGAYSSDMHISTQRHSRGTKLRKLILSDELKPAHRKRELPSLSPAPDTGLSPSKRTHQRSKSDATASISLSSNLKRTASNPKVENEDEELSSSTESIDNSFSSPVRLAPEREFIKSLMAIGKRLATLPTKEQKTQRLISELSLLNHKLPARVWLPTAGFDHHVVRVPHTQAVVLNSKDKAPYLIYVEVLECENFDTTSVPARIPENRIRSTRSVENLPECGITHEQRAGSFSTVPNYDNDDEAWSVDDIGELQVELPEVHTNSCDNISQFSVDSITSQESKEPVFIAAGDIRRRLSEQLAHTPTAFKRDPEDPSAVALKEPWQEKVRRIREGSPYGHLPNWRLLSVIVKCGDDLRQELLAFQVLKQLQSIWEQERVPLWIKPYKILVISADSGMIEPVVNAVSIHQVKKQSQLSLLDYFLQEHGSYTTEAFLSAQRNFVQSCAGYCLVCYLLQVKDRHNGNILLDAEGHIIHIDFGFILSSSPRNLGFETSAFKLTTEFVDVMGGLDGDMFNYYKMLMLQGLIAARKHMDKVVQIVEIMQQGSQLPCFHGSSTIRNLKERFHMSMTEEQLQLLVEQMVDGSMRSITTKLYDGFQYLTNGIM
Dual specificity protein kinase CLK3 (Homo sapiens), sequence (P49761 whole entry, looked up): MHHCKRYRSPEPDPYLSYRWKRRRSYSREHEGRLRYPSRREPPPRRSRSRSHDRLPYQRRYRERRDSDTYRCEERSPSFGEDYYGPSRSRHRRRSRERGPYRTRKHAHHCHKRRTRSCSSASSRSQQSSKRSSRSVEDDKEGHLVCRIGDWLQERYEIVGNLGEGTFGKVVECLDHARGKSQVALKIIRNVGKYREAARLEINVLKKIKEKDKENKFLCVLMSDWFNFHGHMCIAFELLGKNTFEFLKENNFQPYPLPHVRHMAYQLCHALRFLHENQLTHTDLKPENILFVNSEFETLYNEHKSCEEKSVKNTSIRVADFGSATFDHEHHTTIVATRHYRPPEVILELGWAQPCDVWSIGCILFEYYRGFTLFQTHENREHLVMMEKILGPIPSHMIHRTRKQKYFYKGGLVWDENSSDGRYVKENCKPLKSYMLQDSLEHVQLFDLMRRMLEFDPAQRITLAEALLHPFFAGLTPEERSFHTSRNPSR

With `FC(F)(F)c1ccc(Cl)cc1CN1CCNc2ncc(-c3ccnc(N4CCNCC4)c3)cc21`, the inhibition in test [1] was less than 50%; in [2], less than 50%; in test [3], less than 50%; in test [4] it was less than 50%; in test [5], 88%; in test [6] it was 76%. Also, the inhibition in [7] was less than 50%; in test [8], 99%; in [9], 76%.
Consider `CN1CCN(c2ccc(-c3cnc4c(c3)N(Cc3cc(Cl)ccc3Cl)CCN4)cn2)CC1`, for which the inhibition was less than 50% in test [1]; less than 50% in [2]; less than 50% in [3]; less than 50% in [4]; 94% in test [5]; less than 50% in test [6]. Besides, the inhibition in test [7] was less than 50%; in [8], 84%; in test [9] it was less than 50%.
As to `COC1CCN(C(=O)c2ccc(-c3cnc4c(c3)N(Cc3cc(Cl)ccc3C(F)(F)F)CCN4)cc2)CC1`, the inhibition in [1], in test [2], in test [3], in test [4] and in test [7] was less than 50% in each case.
For `O=C(c1ccc(-c2cnc3c(c2)N(Cc2cc(Cl)ccc2C(F)(F)F)CCN3)cc1)N1CCCCC1`, the inhibition in [1], in test [2], in test [3], in [4] and in test [7] was less than 50% each time.
On to `O=C(O)c1ccc(-c2cnc3c(c2)N(Cc2cc(Cl)ccc2C(F)(F)F)CCN3)cc1`, for which the inhibition in test [1], in test [2], in [3], in test [4] and in test [7] was less than 50% throughout.
On to `CN1CCN(c2ccc(-c3cnc4c(c3)N(Cc3cc(F)ccc3F)CCN4)cn2)CC1`, for which the inhibition in test [1] is less than 50%; in test [2], less than 50%; in [3] it was less than 50%; in test [4], less than 50%; in test [5] it was 96%; in test [6] it was less than 50%. The inhibition in test [7] was less than 50%; in test [8], 89%; in test [9], less than 50%.
On to `O=C(c1ccc(-c2cnc3c(c2)N(Cc2cc(Cl)ccc2C(F)(F)F)CCN3)cc1)N1CCC(N2CCCC2)CC1`, for which the inhibition in [1], in test [2], in test [3], in test [4] and in [7] was less than 50% each time.
For the compound `CN1CCN(c2ccc(-c3cnc4c(c3)N(Cc3c(F)ccc(F)c3Cl)CCN4)cn2)CC1`, the inhibition is less than 50% in test [1]; less than 50% in test [2]; less than 50% in test [3]; less than 50% in [4]; 92% in test [5]; less than 50% in [6]. Moreover, the inhibition in test [7], in test [8] and in test [9] was less than 50% throughout.
For `CC(=O)N1CCN(c2cc(-c3cnc4c(c3)N(Cc3cc(Cl)ccc3C(F)(F)F)CCN4)ccn2)CC1`, the inhibition was less than 50% in test [1]; less than 50% in test [2]; less than 50% in test [3]; less than 50% in [4]; 90% in test [5]; less than 50% in test [6]. In addition, the inhibition in [7] was less than 50%; in test [8] it was 92%; in test [9], less than 50%.
Take `CN1CCN(c2ccc(-c3cnc4c(c3)N(Cc3cc(Cl)ccc3C(F)(F)F)CCN4)cn2)CC1`: the inhibition in test [1] was less than 50%; in test [2] it was less than 50%; in [3], less than 50%; in [4], less than 50%; in test [5], 92%; in test [6], less than 50%. Further, the inhibition in test [7] was less than 50%; in test [8] it was 75%; in test [9], less than 50%.

As a reminder, the inhibition is the relative decrease from the control value, in per cent. Low readings indicate little suppression, high ones strong suppression.
